# b-catenin transl: alters nuclear translocation of beta-catenin in HeLa cells; 0.3% of 190,000 active; immunofluorescence imaging; nuclear translocation activity, % at 5 µM; AID 1665;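 active = nuclear translocation activity above 50% at 5 µM, with a well cell count of 50 or more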;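 note: per-cell ratio of nuclear to cytoplasmic median beta-catenin stain intensity; plate controls were DMSO negative control for no effect and GSK-3 inhibitor IX positive control for full effect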
#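 Technique: fluorescence imaging of beta-catenin antibody stain plus DAPI / Material: human HeLa cell line / Incubation: compound treatment 24 h, 37°C, 5% CO2 / Read-out basis: % activation of per-cell nuclear versus cytoplasmic median beta-catenin signal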
# CHOP inh: blocks CHOP induction under ER stress | CHO-K1 CHOP-promoter luciferase, tunicamycin-induced, 15-18 h | inhibition, % at 10 µM | 3.8% of 220,000 active;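 active = compounds that reduced the stress-induced luciferase reporter signal by more than about 70% of percent inhibition, limit read from the data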;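 note: 0% = tunicamycin plus vehicle and 100% = wells without tunicamycin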
# MT stabilizer: microtubule stabilizers in HeLa cells; 0.83% of 200,000 active; % tubulin-high responders, % at 10 µM; HeLa tubulin immunostaining HCS, 24 h; share of cells brighter than vehicle mean+2SD;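 active = plate Z-score above 3 for both tubulin-high and condensed-nucleus cell shares, with cell loss under 80%, at 10 µM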;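 note: anti alpha tubulin signal scored within the nucleus-defined area of each cell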
# Lmaj promast: Leishmania major promastigote growth inhibition. Leishmania major promastigotes, resazurin fluorescence viability. inhibition, % at 10 µM. 9% of 200,000 active. AID 1063; in the data active = inhibition above about 50%;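 note: promastigotes grown with compound for 44 hours at 28 °C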
# Dynein cargo inh: dynein cargo transport inhibition; 3617.4 mouse cells, GR-EGFP nuclear translocation imaging; test concentration mostly 20 µM; stimulated with dexamethasone, 1 µM; stronger effect = lower value; z-score, hits read low; 0.47% of 220,000 active; AID 1381;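 active = plate z-score of nuclear minus cytoplasmic receptor signal below a set negative limit, without overly bright fluorescence or cell loss, cut at about -3.5 in these data, passing the limit was not always enough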;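 note: z-score of nuclear minus cytoplasmic ring GR-EGFP intensity difference per well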
#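 Medium: Induction medium lacking tetracycline, stripped serum | Probe or stimulus: 1.0 µM final dexamethasone stimulus | Schedule: 48 h induction, then 1 h compound, then 30 min agonist, 37 °C | Signal: Automated 10x imaging of fixed Hoechst-stained cells | Evaluation: Per-cell GR-EGFP intensity, nucleus versus surrounding cytoplasmic ring, well-averaged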
# Autophagy mod: modulators of autophagy; MEF GFP-LC3 puncta imaging; test concentration mostly 10 µM; calls only at 10 µM (by protocol); 0.98% of 190,000 active; AID 463193;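 active = percentage of spot-positive cells more than 3 SD above its plate mean, without a fluorescence outlier flag or 80% toxicity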;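 note: spot-positive cell cutoff set from DMSO-treated cells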
# CHOP confirm: confirmation of CHOP induction inhibitors. inhibition, % at 10 µM. 45% of 2,100 active. CHO-CHOP promoter luciferase reporter, tunicamycin-induced, luminescence. shares compounds with CHOP inh;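 active = mean of three repeat readings of reporter signal inhibition above a set limit, cut at about 70% in these data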;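 note: 0% = tunicamycin plus vehicle and 100% = wells lacking tunicamycin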
# Active calls of the source: *; i = inactive; . = not tested or not shown; + = active, no number. In the library only some 12% were active in any assay of this set; here they are far more common.
SMILES,b-catenin transl,CHOP inh,MT stabilizer,Lmaj promast,Dynein cargo inh,Autophagy mod,CHOP confirm
Cc1ccsc1/C=N/N1CCN(c2ccccn2)CC1,4,-8,.,.,-0.37,.,.
Fc1cccc(-c2cc3nc(-c4ccccc4)cc(N4CCC5(CC4)OCCO5)n3n2)c1,0,31,4,36,-0.3,i,.
COC(=O)C(Nc1ccccc1Cl)(c1cc(C)c(O)c(C)c1)C(F)(F)F (stereo unspecified),7,109*,4,25,-1.9,i,97*
COc1ccc(C2=NN(C3=NN=C(N)Cc4ncnn43)C(O)(C(F)(F)F)C2)cc1 (stereo unspecified),-1,4,1,-5,-0.54,i,.
CCOC(=O)C1=C(c2ccccc2)OC(N)=C(C#N)C1C1CCCCC1 (stereo unspecified),3,109*,2,13,-0.82,i,52
CCCCCCn1c(SCCC)nc2c1c(=O)[nH]c(=O)n2C,2,99*,4,12,0.5,i,81*
CC(C)(C)SCCNC(=O)COc1ccc(Cl)cc1,0,13,2,0,0.12,i,.
CC(=O)c1ccc(-c2ccc(C(=O)N3CCCc4ccccc43)o2)cc1,-1,8,6,5,0.11,i,.
O=C(Nc1ccccc1)N1CCN(Cc2ccc(Cl)cc2)CC1,0,12,4,15,-1.8,i,.
S=C(Nc1ccccc1)Nc1cc(Cl)ccc1Oc1ccccc1,-2,102*,3,15,-1.5,i,29
CN(C)c1ccc(C=Nc2ccccc2)cc1,-3,8,2,-4,-0.34,i,.
COC(=O)c1cc(C(=O)NCc2ccccc2)c(=O)[nH]c1C,3,-5,3,2,-0.11,i,.
COc1cccc(N=Nc2c(N)[nH][nH]c2=O)c1,-2,25,2,-9,-0.52,i,.
CC(=O)/C(=N/Nc1ccccc1C)N1CCOCC1,3,10,3,3,0.15,i,.
CCOCC(=O)Nc1cc(C(=O)Nc2ccc(F)cc2)ccc1Cl,2,21,3,-8,0.43,i,.
Cc1ccccc1Oc1cc(-n2ncc(Cl)c(Cl)c2=O)ncn1,-1,108*,4,100*,-3,i,119*
O=C(c1cc(-c2ccccc2O)on1)N1CCc2ccccc2C1,0,106*,2,-8,0.41,.,2
Cc1ccc(N(CCC#N)C(=O)CSc2ccc3c(c2)OCCO3)cc1,-3,21,3,6,-0.84,i,.
O=S(=O)(NCC(c1ccco1)N1CCN(c2ccccc2)CC1)c1ccc(F)cc1 (stereo unspecified),-2,50,7,6,-0.24,i,.
CCCn1c(/C=C/c2ccco2)nc2ccccc21,3,-15,6,44,1,i,.
O=C(CCN1CCCCC1)N/N=C/c1c[nH]c2ccccc12,2,-10,.,.,0.31,.,.
C/C=C/Cn1c(SCCCc2ccccc2)nc2c1c(=O)[nH]c(=O)n2C,2,103*,7,9,1.2,.,103*
Cc1cccc(Cc2nnc(CCC(=O)N(C)C3CCOC3)o2)c1 (stereo unspecified),1,-18,2,-3,-0.64,i,.
CCOC(=O)CSc1nnc(CNC(=O)c2cccs2)n1CCc1ccccc1,-2,14,2,-8,-0.4,i,.
O=S(=O)(Nc1cc(Sc2cccc3cccnc23)c(O)c2ccccc12)c1ccc(F)cc1,-1,107*,4,100*,-0.79,i,108*
SMILES,b-catenin transl,CHOP inh,MT stabilizer,Lmaj promast,Dynein cargo inh,Autophagy mod,CHOP confirm
C=CCOc1ccc2c(c1)C(=NO)c1cc(OCC=C)ccc1-2,.,104*,2,96*,2.5,i,59
O=C(CC(=O)c1ccccc1O)c1cccc(F)c1,-3,.,5,98*,-0.55,i,56
COc1ccc(/C=N/n2c(N)nc(-c3ccccc3)c2-c2ccccc2)cc1,-3,104*,2,57*,-0.48,i,52
COc1ccc2[nH]c(=O)c(CN(CC3CCCO3)C(=S)Nc3ccccc3)cc2c1 (stereo unspecified),0,40,4,40,-0.26,i,.
NS(=O)(=O)c1ccc(N/N=C2/CCCCC2C2CCCCC2)c([N+](=O)[O-])c1 (stereo unspecified),1,108*,2,23,-0.36,i,115*
CC1CCCC(NC(=O)COC(=O)/C=C/c2ccc3c(c2)OCO3)C1C (stereo unspecified),2,98*,2,-3,-0.11,i,96*
COc1ccc(/C=C2\SC(=S)N(c3cccnc3)C2=O)cc1,0,30,.,.,0.12,.,.
CC(C)NC(=O)NC(=O)CSc1nnc(COc2ccccc2F)n1C(C)C1CC2CCC1C2 (stereo unspecified),1,106*,2,51*,-0.47,i,38
c1ccc(CN2CCC(Nc3nc(-c4ccccc4)nc4ccccc34)CC2)cc1,-1,102*,4,100*,0.19,i,38
COC(=O)c1ccc(NC(=S)Nc2ccccc2)cc1,0,16,3,14,-0.57,i,.
Cc1csc(NC(=O)c2cccc(S(=O)(=O)N3CCN(C)CC3)c2)n1,-2,-3,3,-13,1.1,i,.
Cc1cccc(N(CC(=O)NCc2ccco2)C(=O)CCC(=O)Nc2nccs2)c1,-2,14,1,30,-0.48,i,.
O=[N+]([O-])c1cccc(/C=N/Nc2nc(NCc3ccccc3)nc(N3CCOCC3)n2)c1,-5,104*,3,48,-0.26,i,2
Cn1cc(Br)c(C(=O)n2cc(Br)cn2)n1,-2,-24,2,6,1.8,i,.
Cc1ccc(S(=O)(=O)N(C)CC(O)Cn2c3ccccc3c3ccccc32)cc1 (stereo unspecified),-2,101*,3,8,-0.031,i,42
Cn1ccs/c1=N\C(=O)Nc1ccccc1,0,-6,5,-4,-0.38,i,.
O=C(Cn1ncc(Cl)c(Cl)c1=O)NCC1CCCCC1,36,108*,3,28,-6.2*,i,-15
CN(/N=C/c1ccncc1)c1cnn(-c2ccc(F)c(Cl)c2)c(=O)c1Cl,-1,100*,3,8,-0.28,i,3
Cc1ccc(-n2c(Cc3cccn3C)nnc2SCC(=O)NCc2ccc3c(c2)OCO3)cc1,0,21,4,2,0.036,i,.
CCOc1ccc(NC2=C(Cl)C(=O)N(Cc3ccccc3)C2=O)cc1,1,105*,2,12,-0.44,i,22
CCOC(=O)C1(Cc2ccccc2C)CCCN(C(=O)CCn2nccc2C)C1 (stereo unspecified),1,-1,3,5,-0.74,i,.
COc1ccc2oc(=O)c(C(=O)Nc3ccccc3O)cc2c1,0,101*,.,.,0.78,.,21
CCOC(=O)C(C)Oc1cccc2c(=O)n(CC(=O)Nc3ccc(OCC)cc3)ccc12 (stereo unspecified),0,106*,4,-3,0.92,i,61

# Bioassay records as filed in PubChem.
